# Assay: Toxicity liver stage against HepG2, at 10uM
# Format: cell-based
# Set-up: test concentration 10 uM, cell line HepG2-A16-CD81EGFP
# Conditions: human, HepG2-A16-CD81EGFP cells; read-out: INHIBITION
# Outline: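 Uninfected HepG2-A16-CD81EGFP cells, 3 × 10^3 per well, 1536-well, plated on prespotted compound at 10 μM final, parasite-free screening media added to match infected plates; puromycin 10 μM positive, DMSO 0.5% negative; run in parallel with 48 h PbLuc assay at 37 °C, 5% CO2; viability by CellTiter-Glo luminescence, normalized to controls.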
row,SMILES,cytotoxicity at 10 µM
1,CCOCCCNCc1cc2c(C)cc(C)cc2n2c(=O)n(C)nc12,-4%
2,CCC(C)(C)NC(=O)Nc1nnc(-c2ccccn2)s1,6.39%
3,Cc1cccnc1[C@H](C)NC(=O)c1cccc(CC2CCNCC2)c1,-5.22%
4,CCOc1ccccc1CCNC(=O)NCC(O)c1cccs1 (stereo unspecified),-4.47%
5,Cc1cnn(CC2CCCCN2C(=O)Cc2cccc(F)c2)c1 (stereo unspecified),-10.7%
6,CC(=O)c1cccc(OCCCC(=O)N(C)CCc2ccncc2)c1,-11.7%
7,CC(=O)N1CCCC1c1cccc(Cc2ccc(F)cc2)n1 (stereo unspecified),-1.98%
8,COc1ccc(Br)cc1SCCC(N)=O,7.72%
9,Cc1ccc(NC(=O)CC2NC(N3CCc4ccccc43)=NC2=O)cc1 (stereo unspecified),0.417%
10,COc1ccc(NC(=O)N2CCC(c3nnc[nH]3)CC2)cc1C,15.8%
11,O=C(Nc1ccccn1)c1nc(N2CCCC2)ncc1Cl,-8.77%
12,c1cnn(CCC2CCCCN2Cc2cnc(C3CCCCC3)nc2)c1 (stereo unspecified),0.106%
13,CC(C)=CCN1CCC2(CC1)c1ccccc1[C@@H](N1CCSCC1)[C@@H]2O,7.25%
14,Cc1csc(Nc2cc(C3CN(C(C)C)C3)nc(C)n2)n1,-7.56%
15,CCN1CCO[C@@H]2CN(C(=O)c3ccc4[nH]ccc4c3)CC[C@@H]2C1,-116%
16,Cc1nc(-n2nc(C3CC3)cc2NC(=O)C(C)C)[nH]c(=O)c1C,54.5%
17,O=C(N1CCCO1)[C@@]12CCO[C@@H]1CCN(Cc1ccccn1)C2,3.98%
18,CNc1cc(N2CCCC2CNCc2ccco2)ncn1 (stereo unspecified),-10.4%
19,O=C1N(Cc2ccc(F)c(F)c2)CCCC1(O)CNCC1CCCCC1 (stereo unspecified),10.5%
20,Cc1occc1C(=O)NCC(=O)N1CCC(COc2ccccc2)CC1,12.2%
21,CN(Cc1nc(Cc2ccccc2F)no1)CC1Cc2ccccc2O1 (stereo unspecified),-5.19%
22,CNS(=O)(=O)c1cccc(CNc2ncccn2)c1,-9.7%
23,CC(c1ncc(C(C)(C)C)o1)N1CCN(c2ccncc2)CC1 (stereo unspecified),18.5%

row,SMILES,cytotoxicity at 10 µM
1,CC(C)c1noc(-c2cccc(OCC(N)=O)c2)n1,-7.39%
2,OC1COCCN(Cc2cc(-c3ccccc3OC(F)(F)F)no2)C1 (stereo unspecified),-12.7%
3,COC(=O)C1(NCc2nc(C)c(C)o2)CCC(C)CC1 (stereo unspecified),-5.54%
4,CSCC[C@H](N)c1nnc(SCC(=O)Nc2ccc(Br)cc2)o1,-2.15%
5,O=C(NCc1nncn1C1CC1)c1ccccc1OCC1CC1,3.36%
6,c1cnc(N2CCCC3(CN(CC4CCOCC4)CCO3)C2)cn1 (stereo unspecified),0.37%
7,Cc1nnsc1-c1nnc2sc(C3CCC3)nn12,-7.86%
8,O=C(CS(=O)(=O)c1ncccc1Cl)NC1CCCc2ccccc21 (stereo unspecified),-7.69%
9,COCCN1CCC2(COCCN(Cc3ccc4c(c3)OCO4)C2)C1 (stereo unspecified),-0.234%
10,COCC(=O)N1CCC2(CC1)COCCN2CCN(C)C,-3.28%
11,O=C(NCC(F)(F)F)C1CSCN1S(=O)(=O)c1ccc(F)cc1Cl (stereo unspecified),-12.8%
12,Clc1nc2ccccn2c1CNCC1CN(C2CC2)CCO1 (stereo unspecified),-3.06%
13,Cc1cc(-c2c(C)c(-c3cnn(C)c3)nc(N)c2C#N)oc1C,-93.5%
14,Cc1cc(NC(=O)CC2(Cn3cnnn3)CCCCC2)nn1C,10.4%
15,CCCS(=O)(=O)N1CCC(NC(=O)c2cc(C)c(CC)s2)CC1,18.4%
16,CCCS(=O)(=O)N1CCC2(CC1)CC(Nc1ncccn1)CO2 (stereo unspecified),-0.00726%
17,N#Cc1cccc(S(=O)(=O)NC(=O)CCOCC(F)(F)F)c1,12.4%
18,O=C(CCc1nc2cccnc2[nH]1)NCc1ccc2c(c1)OCO2,0.356%
19,CNc1cccc(C2CCCN(Cc3ncc[nH]3)C2)n1 (stereo unspecified),-18%
20,CN(C)C(=O)CN(C)C(=O)c1cccn1CCc1ccccc1,1.17%
21,CCOCCCOC(=O)c1ccc2c(c1)[nH]c(=O)n2C,3.54%
22,COc1ccc(CCN(C)CCS(=O)(=O)c2ccc(Cl)cc2)cc1OC,35.4%
23,CCCn1cc(C(=O)NCCCC(N)=O)c2ccccc21,6.13%
